Screening data: PubChem, several laboratories
SENP8 block-1: SENP8 protease inhibition | Q96LD8 | purified SENP8, Z-RLRGG-aminoluciferin cleavage, luminescence | inhibition, % at 10 µM | hit rate 1.2% among 330,000 | AID 2540; in the data active means inhibition above about 50%
Platelet DG rel: platelet dense granule release activity; human platelet-rich plasma, SFLLRN dense granule ATP release, luminescence; inhibition, %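 (compounds screened at 7.5 µM in platelet-rich plasma)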; hit rate 0.22% among 300,000;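 active means mean replicate score, as percent of positive control, at or above 50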
SENP8 block-2: SENP8 (human) protease inhibition; Q96LD8; hit rate 0.64% among 360,000; inhibition, % at 20 µM; AID 602440; recombinant SENP8, Nedd8 substrate fluorescence; in the data active means inhibition mostly above about 40%, no sharp cut-off; inactive means mostly below about 27%
SENP7 block: SENP7 protease inhibition; Q9BQF6; recombinant SENP7, Z-RLRGG-aminoluciferin luminescence, 40 min; inhibition, % at 5 µM; hit rate 1.5% among 330,000;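 active means inhibition above about 50% at the single test dose, limit read from the data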;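 further: plate controls were DMSO with enzyme for no effect and no enzyme buffer wells for full effect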
Target sequence (Q9BQF6 706-1050 limits assumed): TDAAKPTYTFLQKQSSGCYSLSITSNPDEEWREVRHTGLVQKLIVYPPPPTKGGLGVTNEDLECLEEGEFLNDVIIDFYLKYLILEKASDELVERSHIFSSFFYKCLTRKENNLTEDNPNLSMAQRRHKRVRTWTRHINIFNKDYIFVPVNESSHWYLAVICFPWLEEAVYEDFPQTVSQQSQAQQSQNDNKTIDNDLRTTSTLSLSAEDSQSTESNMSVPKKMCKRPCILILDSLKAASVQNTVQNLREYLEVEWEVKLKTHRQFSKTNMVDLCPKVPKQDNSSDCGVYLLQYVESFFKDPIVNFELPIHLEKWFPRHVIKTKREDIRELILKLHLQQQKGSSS
SENP6 block: inhibitors of human SENP6 protease; Q9GZR1; Recombinant SENP6 catalytic domain, aminoluciferin luminescence; inhibition, % at 10 µM; hit rate 1.8% among 330,000; AID 2599;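 active means inhibition above about 50% at the single tested dose, limit read from the data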;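 further: plate controls were DMSO wells with enzyme for no effect and DMSO wells lacking enzyme for full effect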
SENP1 FRET inh: blocks the human SENP1 SUMO protease catalytic domain | Q9P0U3 | recombinant SENP1 catalytic domain, CyPet-SUMO1-YPet FRET cleavage | inhibition, % at 10 µM | hit rate 0.21% among 360,000;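 active means inhibition at least 30% at 10 µM, raw YFP signal under a set limit, fluorescence ratio 0.5 to 1.5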;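 further: 0% = enzyme with DMSO and 100% = no enzyme wells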
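Compound: 10 µM single point, 0.5% DMSO; Test system: hSENP1 catalytic domain, recombinant; Timing: 50 min reaction at room temperature; Technique: FRET, CFP and YFP emission; Control set: no-enzyme wells low, DMSO-plus-enzyme wells high control.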
SENP8 conf: confirmation of human SENP8 protease inhibitors. hit rate 15% among 1,400. inhibition, % at 25 µM. shares compounds with SENP8 block-2. purified SENP8, Nedd8-AMC/pro-Nedd8 cleavage fluorescence, 30 min. AID 624319; in the data active means inhibition mostly above about 39%, no sharp cut-off; inactive means mostly below about 34%
Active calls of the source: *; x = no result shown. Sampled rows, rich in hits. Any-hit rate of the full collection: about 2.6%.

SMILES	SENP8 block-1	Platelet DG rel	SENP8 block-2	SENP7 block	SENP6 block	SENP1 FRET inh	SENP8 conf
O=C(NCc1cccc(Br)c1)C1CC(c2ccc(C(F)(F)F)cc2)=NO1 (stereo not given)	16	2	14	4	-8	4	x
CCC(CO)Oc1cc(NCc2ccncc2)c2ncn(C(C)C)c2c1 (stereo not given)	6	x	41*	3	6	-21	29
Cc1ccc(OCC(=O)NCCN2CCOCC2)cc1C	8	3	43*	6	3	2	8
COc1cc([N+](=O)[O-])ccc1NC(=S)NNC(=O)c1ccc2c(c1)OCO2	6	6	10	12	34	1	x
CCC(=O)Nc1ccccc1Nc1cc(C#N)c(C#N)cc1[N+](=O)[O-]	0	4	42*	2	-19	-2	18
COCC(=O)N1CCN(c2ccc([N+](=O)[O-])cc2)CC1	-4	4	42*	4	-3	4	26
COc1ccc(C2CC(=O)c3cnn(-c4nc(C)cc(C)n4)c3C2)cc1 (stereo not given)	-1	3	4	-6	-3	2	x
O=C(COC(=O)C1CC2CCCC(C1)C2=O)NNC(=O)c1ccccc1Br (stereo not given)	3	x	0	2	13	3	x
Cc1cc(C(=O)Nc2ccc(S(=O)(=O)N3CCCC3)cc2)no1	-5	-1	15	-2	13	-2	x
CC(=O)Nc1ccc(NC(=O)Nc2ccccc2C)cc1	-2	22	27	16	15	2	x
O=C1c2cc([N+](=O)[O-])cc3cc([N+](=O)[O-])cc(c23)C(=O)N1c1ccccn1	x	5	43*	x	x	2	35
CC1(C)OC(c2ccccc2)=C/C(=C/C=N/NC(=O)c2ccncc2)O1	0	-10	41*	-5	-14	3	24
O=C(Nc1ccc(N2CCN(C(=O)c3ccccc3)CC2)cc1)c1ccc([N+](=O)[O-])o1	x	-1	51*	x	x	1	31
O=C1C(=Cc2cccs2)C(=O)c2ccccc21	10	-5	10	12	31	2	x
C/C=C/c1ccc(OCCCn2cncn2)c(OC)c1	-8	0	47*	-15	-10	2	12
CC(=O)O[C@H]1C[C@@]2(O)[C@@H](OC(=O)c3ccccc3)C3[C@@](C)([C@@H](O)C[C@H]4OC[C@@]34OC(C)=O)[C@@H](O)[C@H](OC(C)=O)C(=C1C)C2(C)C (stereo not given in full)	-5	-2	43*	0	-8	3	15
O=C(c1cccc2ccccc12)N1CCN(c2ccc([N+](=O)[O-])c(NCc3ccco3)c2)CC1	-3	0	42*	1	-9	6	10
O=C(COC(=O)[C@H](Cc1ccccc1)NC(=O)c1ccco1)Nc1ccccc1OC(F)F	6	x	4	-5	8	0	x
O=C(O)/C=C/C(=O)Nc1ccc(O)cc1	-4	0	81*	-4	-10	20	31
COc1ccc(-c2nc(-c3ccccc3OC)no2)cc1OC	7	-7	40*	9	33	3	29
CSCCCNC(=S)N1CCc2ccccc2C1	3	5	1	0	-4	0	x
Cc1cccc(N2C(=O)Cc3ccccc3C2=O)c1	20	-5	82*	24	31	-3	43
Cc1noc(C)c1S(=O)(=O)N1CCC(C(=O)NCCN2CCC(C)CC2)CC1	-1	2	41*	-2	-15	1	12
Cc1c(O)ccc(/C(Cc2ccc3ccccc3n2)=N\O)c1O	-4	0	12	-3	-12	-3	x
O=C(Nc1ccc(N2CCN(Cc3ccccc3)CC2)cc1)c1cccnc1	-1	-3	45*	-5	-30	0	18
N#CCCN(Cc1cccnc1)CN1C(=O)c2ccccc2C1=O	x	x	-3	x	x	1	x
Cc1onc(-c2c(Cl)cccc2Cl)c1C(=O)N=S(C)(=O)c1ccccc1 (stereo not given)	-4	13	41*	2	-7	2	8
COC(=O)[C@H]1C[C@H](OC(=O)NCc2ccccc2F)[C@@]2(O)CN(S(=O)(=O)c3ccc(C)cc3)CC2[C@H]1C(=O)OC (stereo not given in full)	x	x	-5	x	x	-1	x
Cc1ncc(CO)c(/C=N/NC(=S)Nc2ccc(F)cc2)c1O	-1	0	-324	4	-2	-28	x
